Results taken from ChEMBL document CHEMBL1139306, “Design and synthesis of pyrazole derivatives as potent and selective inhibitors of tissue-nonspecific alkaline phosphatase (TNAP)” (Bioorg Med Chem Lett, 2009).

System: not listed separately
Experiment: Selectivity of TNSALP over PLAP

Question: With `O=C(NCCO)c1cc(-c2ccc(Cl)c(Cl)c2Cl)n[nH]1` as the compound, how does the fold change (FC) read?
Answer: Its fold change (FC) is 2000.

System: not listed separately
Experiment: Selectivity of TNSALP over GAPDH

Question: Which fold change (FC) does the source give for `O=C(NCCO)c1cc(-c2ccc(Cl)c(Cl)c2Cl)n[nH]1` here?
Answer: The fold change (FC) was 2000.

Target: Alkaline phosphatase, placental type (Homo sapiens, UniProt P05187)
Experiment: Inhibition of PLAP

Alkaline phosphatase, placental type, sequence (P05187 whole entry): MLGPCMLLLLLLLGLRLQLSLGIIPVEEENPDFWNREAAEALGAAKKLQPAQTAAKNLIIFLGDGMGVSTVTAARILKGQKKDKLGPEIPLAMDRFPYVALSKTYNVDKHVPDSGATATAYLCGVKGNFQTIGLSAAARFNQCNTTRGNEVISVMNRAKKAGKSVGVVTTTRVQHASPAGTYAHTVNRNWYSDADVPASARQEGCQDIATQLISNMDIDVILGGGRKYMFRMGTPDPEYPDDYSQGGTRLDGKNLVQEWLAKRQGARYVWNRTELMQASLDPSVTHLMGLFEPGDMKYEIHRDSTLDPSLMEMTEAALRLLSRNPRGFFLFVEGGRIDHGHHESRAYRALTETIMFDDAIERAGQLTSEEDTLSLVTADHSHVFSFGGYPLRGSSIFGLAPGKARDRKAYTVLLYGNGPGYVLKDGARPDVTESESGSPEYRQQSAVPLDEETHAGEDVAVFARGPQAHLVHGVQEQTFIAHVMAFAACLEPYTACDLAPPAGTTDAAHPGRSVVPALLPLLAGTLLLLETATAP

Question: Which IC50 does the source give for `O=C(NCCO)c1cc(-c2ccc(Cl)c(Cl)c2Cl)n[nH]1` here?
Answer: The IC50 was over 10000 nM.

Target: Glyceraldehyde-3-phosphate dehydrogenase (Homo sapiens, UniProt P04406)
Experiment: Inhibition of GAPDH

Glyceraldehyde-3-phosphate dehydrogenase, sequence (P04406 whole entry): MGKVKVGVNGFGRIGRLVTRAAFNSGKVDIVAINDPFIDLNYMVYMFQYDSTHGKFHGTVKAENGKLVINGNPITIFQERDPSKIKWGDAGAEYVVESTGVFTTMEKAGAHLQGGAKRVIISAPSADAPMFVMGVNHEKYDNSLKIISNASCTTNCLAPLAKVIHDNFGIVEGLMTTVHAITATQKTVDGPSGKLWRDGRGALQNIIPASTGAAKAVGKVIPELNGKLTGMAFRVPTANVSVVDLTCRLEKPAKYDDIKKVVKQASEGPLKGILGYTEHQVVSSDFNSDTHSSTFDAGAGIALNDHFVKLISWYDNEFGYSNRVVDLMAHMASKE

Question: For `O=C(NCCO)c1cc(-c2ccc(Cl)c(Cl)c2Cl)n[nH]1`, which IC50 is on record?
Answer: The IC50 was over 10000 nM.

Target: T1, Alkaline phosphatase, tissue-nonspecific isozyme (Homo sapiens, UniProt P05186)
T1 sequence (P05186 whole entry): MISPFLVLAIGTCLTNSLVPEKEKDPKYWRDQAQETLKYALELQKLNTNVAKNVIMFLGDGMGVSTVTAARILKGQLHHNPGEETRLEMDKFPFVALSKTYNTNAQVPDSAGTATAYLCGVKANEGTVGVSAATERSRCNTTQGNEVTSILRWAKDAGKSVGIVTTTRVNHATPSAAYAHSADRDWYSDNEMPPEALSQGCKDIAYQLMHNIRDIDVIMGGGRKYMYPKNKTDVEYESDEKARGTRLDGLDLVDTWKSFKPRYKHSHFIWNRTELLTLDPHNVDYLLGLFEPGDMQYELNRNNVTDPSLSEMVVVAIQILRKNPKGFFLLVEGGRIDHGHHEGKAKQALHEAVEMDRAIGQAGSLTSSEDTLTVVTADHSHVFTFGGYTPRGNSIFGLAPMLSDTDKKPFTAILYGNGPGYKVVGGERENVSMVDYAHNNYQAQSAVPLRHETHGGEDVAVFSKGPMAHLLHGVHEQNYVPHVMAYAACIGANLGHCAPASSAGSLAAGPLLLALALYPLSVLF
Experiment: Inhibition of TNSALP
How it was run: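 TNAP activity read on an EnVision plate reader in 100 mM diethanolamine-HCl, pH 9.8, with 1 mM MgCl₂, 20 μM ZnCl₂ and 50 μM CDP-star as substrate.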

Question: For `O=C(NCCCO)c1cc(-c2cc(F)c(Cl)cc2Cl)n[nH]1`, which IC50 is on record?
Answer: The IC50 was 56 nM.

Question: For `O=C(NCCO)c1cc(-c2ccc(Cl)cc2Cl)n[nH]1`, which IC50 is on record?
Answer: The IC50 was 44 nM.

Question: Which IC50 does the source give for `COCCNC(=O)c1cc(-c2ccc(Cl)cc2Cl)n[nH]1` here?
Answer: Its IC50 is 46 nM.

Question: With `O=C(NCCO)c1cc(-c2ccc(F)cc2F)n[nH]1` as the compound, how does the IC50 read?
Answer: The IC50 was 35 nM.

Question: Which IC50 does the source give for `O=C(NCCO)c1cc(-c2cc(F)c(F)cc2F)n[nH]1` here?
Answer: The IC50 was 134 nM.

Question: Which IC50 does the source give for `CC(C)CCNC(=O)c1cc(-c2ccc(Cl)cc2Cl)n[nH]1` here?
Answer: Its IC50 is 459 nM.

Question: Which IC50 does the source give for `O=C(NCCO)c1cc(-c2cc(F)c(Cl)cc2Cl)n[nH]1` here?
Answer: Its IC50 is 100 nM.

Question: For `CC(C)(C)NC(=O)c1cc(-c2ccc(Cl)cc2Cl)n[nH]1`, which IC50 is on record?
Answer: Its IC50 is 398 nM.

Question: Which IC50 does the source give for `CC(C)CNC(=O)c1cc(-c2ccc(Cl)cc2Cl)n[nH]1` here?
Answer: The IC50 was 82 nM.

Question: For `O=C(c1cc(-c2ccc(Cl)cc2Cl)n[nH]1)N(CCO)CCO`, which IC50 is on record?
Answer: Its IC50 is 47 nM.

Question: For `CN(C)C(=O)c1cc(-c2ccc(Cl)cc2Cl)n[nH]1`, which IC50 is on record?
Answer: The IC50 was 119 nM.

Question: With `O=C(NCCCCO)c1cc(-c2ccc(Cl)cc2Cl)n[nH]1` as the compound, how does the IC50 read?
Answer: The IC50 was 35 nM.

Question: For `CCN(CC)C(=O)c1cc(-c2ccc(Cl)cc2Cl)n[nH]1`, which IC50 is on record?
Answer: Its IC50 is 285 nM.

Question: With `O=C(c1cc(-c2ccc(Cl)cc2Cl)n[nH]1)N1CCN(CCO)CC1` as the compound, how does the IC50 read?
Answer: Its IC50 is 375 nM.

Question: For `CC(C)NC(=O)c1cc(-c2cc(F)c(Cl)cc2Cl)n[nH]1`, which IC50 is on record?
Answer: Its IC50 is 4850 nM.

Question: With `O=C(c1cc(-c2cc(F)c(Cl)cc2Cl)n[nH]1)N(CCO)CCO` as the compound, how does the IC50 read?
Answer: Its IC50 is 127 nM.

Question: With `O=C(NCCCO)c1cc(-c2ccc(Cl)cc2Cl)n[nH]1` as the compound, how does the IC50 read?
Answer: The IC50 was 31 nM.

Question: For `CC(C)NC(=O)c1cc(-c2ccc(Cl)cc2Cl)n[nH]1`, which IC50 is on record?
Answer: The IC50 was 51 nM.

Question: With `CN1CCN(C(=O)c2cc(-c3ccc(Cl)cc3Cl)n[nH]2)CC1` as the compound, how does the IC50 read?
Answer: The IC50 was 828 nM.

Question: For `CN(C)C(=O)c1cc(-c2cc(F)c(Cl)cc2Cl)n[nH]1`, which IC50 is on record?
Answer: The IC50 was 324 nM.

Question: Which IC50 does the source give for `NNC(=O)c1cc(-c2ccc(Cl)cc2Cl)n[nH]1` here?
Answer: Its IC50 is 44 nM.

Question: With `O=C(c1cc(-c2ccc(Cl)cc2Cl)n[nH]1)N1CCCCCC1` as the compound, how does the IC50 read?
Answer: Its IC50 is 1450 nM.

Question: Which IC50 does the source give for `O=C(c1cc(-c2ccc(Cl)cc2Cl)n[nH]1)N1CCOCC1` here?
Answer: The IC50 was 574 nM.

Question: With `CCN1CCN(C(=O)c2cc(-c3ccc(Cl)cc3Cl)n[nH]2)CC1` as the compound, how does the IC50 read?
Answer: Its IC50 is 488 nM.
